What was measured:
Type in all cases: functional
[1] = test system: Mycobacterium avium subsp. paratuberculosis; assay: Antituberculosis activity against Mycobacterium paratuberculosis B236 isolated from bovine assessed as minimum drug level required for inhibition by MGIT 960 susceptibility test
Summary of the method: (§1)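 10^5 to 10^6 CFU from single-cell suspensions inoculated in duplicate into MGIT ParaTB medium with supplement and egg yolk. Drugs were at final 0.5–64.0 μg/ml, with 128.0 μg/ml added for some strains. Tubes were incubated at 37°C in MGIT 960. Inhibition is the lowest concentration giving a time to detection longer than a drug-free 1:100 inoculum control. Killing is no positive signal through 56 days.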

[2] = test system: Mycobacterium avium subsp. paratuberculosis; assay: Antituberculosis activity against Mycobacterium paratuberculosis B238 isolated from bovine assessed as minimum drug level required for inhibition by MGIT 960 susceptibility test; summary of the method: as §1
[3] = test system: Mycobacterium avium subsp. paratuberculosis; assay: Antituberculosis activity against Mycobacterium paratuberculosis JTC303 isolated from bovine assessed as minimum drug level required for inhibition by MGIT 960 susceptibility test; summary of the method: as §1
[4] = test system: Escherichia coli; assay: Antituberculosis activity against Escherichia coli ATCC 25922 clinical isolate assessed as minimum drug level required for inhibition by MGIT 960 susceptibility test
[5] = test system: Mycolicibacterium smegmatis; assay: Antituberculosis activity against Mycobacterium smegmatis ATCC 14468 assessed as minimum drug level required for killing after 56 days by MGIT 960 susceptibility test; summary of the method: as §1
[6] = test system: Mycobacterium avium subsp. paratuberculosis; assay: Antituberculosis activity against Mycobacterium paratuberculosis ATCC 19698 isolated from bovine assessed as minimum drug level resulting in no detectable growth at 10^6 CFU of inoculum after 56 days by MGIT 960 susceptibility test
Summary of the method: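 M. paratuberculosis ATCC 19698 at 10^6 CFU per MGIT ParaTB tube in duplicate, drugs at final 1.0–64.0 μg/ml, 37°C in MGIT 960. Inhibition is the lowest concentration whose time to detection exceeds the 1:100 diluted-inoculum solvent control. No detectable growth means the tube never signals positive through 56 days.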

[7] = test system: Mycobacterium avium subsp. paratuberculosis; assay: Antituberculosis activity against Mycobacterium paratuberculosis UCF-4 isolated from Crohn's disease patient assessed as minimum drug level required for killing after 56 days by MGIT 960 susceptibility test; summary of the method: as §1
[8] = test system: Mycobacterium avium subsp. paratuberculosis; assay: Antituberculosis activity against Mycobacterium paratuberculosis B238 isolated from bovine assessed as minimum drug level required for killing after 56 days by MGIT 960 susceptibility test; summary of the method: as §1
[9] = test system: Mycobacterium avium subsp. paratuberculosis; assay: Antituberculosis activity against Mycobacterium paratuberculosis B213 isolated from bovine assessed as minimum drug level required for killing after 56 days by MGIT 960 susceptibility test; summary of the method: as §1
[10] = test system: Mycobacterium avium subsp. paratuberculosis; assay: Antituberculosis activity against Mycobacterium paratuberculosis UCF-7 isolated from Crohn's disease patient assessed as colony counts at 2 ug after 12 days by MGIT 960 susceptibility test
[11] = test system: Mycobacterium avium subsp. paratuberculosis; assay: Antituberculosis activity against Mycobacterium paratuberculosis B236 isolated from bovine assessed as minimum drug level required for killing after 56 days by MGIT 960 susceptibility test; summary of the method: as §1
[12] = test system: Mycobacterium avium; assay: Antituberculosis activity against Mycobacterium avium 104 isolated from AIDS patient assessed as minimum drug level required for killing within 15 days by MGIT 960 susceptibility test
[13] = test system: Mycobacterium avium subsp. paratuberculosis; assay: Antituberculosis activity against Mycobacterium paratuberculosis UCF-5 isolated from Crohn's disease patient assessed as minimum drug level required for killing after 56 days by MGIT 960 susceptibility test; summary of the method: as §1
[14] = test system: Mycobacterium avium subsp. paratuberculosis; assay: Antituberculosis activity against Mycobacterium paratuberculosis B244 isolated from bovine assessed as minimum drug level required for killing after 56 days by MGIT 960 susceptibility test; summary of the method: as §1

## Sc1ncnc2nc[nH]c12 [MERCAPTOPURINE ANHYDROUS]
[1]
  Activity: 4 µg/mL
[2]
  Activity: 4 µg/mL
[3]
  Activity: 1 µg/mL
[4]
  Activity: >128 µg/mL
[5]
  Activity: >128 µg/mL
[6]
  Activity: 32 µg/mL
[7]
  Activity: >32 µg/mL
[8]
  Activity: >32 µg/mL
[9]
  Activity: >32 µg/mL
[10]
  log10CFU/ml: 3.87
[11]
  Activity: >32 µg/mL
[12]
  Activity: >64 µg/mL
[13]
  Activity: >32 µg/mL
[14]
  Activity: >32 µg/mL

Source: ChEMBL document CHEMBL1151475, “Thiopurine drugs azathioprine and 6-mercaptopurine inhibit Mycobacterium paratuberculosis growth in vitro” (2008)
